≈ marks a conversion by molar mass, not a printed value.

Holding throughout (type): functional
Test [1] has as its system Stenotrophomonas maltophilia. Kind of test: Antimicrobial activity against Stenotrophomonas maltophilia KJN2 harboring ampN with xylE-Gmomega cassette insertion by Etest. The essentials: (§1)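 Imipenem and meropenem MICs were read from Etest strips, following the manufacturer's instructions.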
Test [2] relates to Stenotrophomonas maltophilia. Put plainly: Antimicrobial activity against Stenotrophomonas maltophilia KJG harboring ampG with xylE-Gmomega cassette insertion by Etest. The essentials:
as §1

The test system of test [3] is Stenotrophomonas maltophilia. Put plainly: Antimicrobial activity against ampN deficient Stenotrophomonas maltophilia KJ by Etest. The procedure, abridged: as §1
Test [4] concerns Stenotrophomonas maltophilia. Put plainly: Antimicrobial activity against ampN deficient Stenotrophomonas maltophilia KJ harboring ampG with xylE-Gmomega cassette insertion by Etest. The essentials: as §1
Test [5] has as its system Stenotrophomonas maltophilia. Kind of test: Antimicrobial activity against Stenotrophomonas maltophilia KJN2 harboring pRK415 plasmid and ampN with xylE-Gmomega cassette insertion by Etest. The essentials: as §1
For test [6], the system named is Stenotrophomonas maltophilia. Kind of test: Antimicrobial activity against Stenotrophomonas maltophilia KJN2 harboring pRK-G plasmid and ampN with xylE-Gmomega cassette insertion by Etest. The procedure, abridged:
as §1

Test [7] has as its system Stenotrophomonas maltophilia. Kind of test: Antimicrobial activity against Stenotrophomonas maltophilia KJN2 harboring pRK-NG plasmid and ampN with xylE-Gmomega cassette insertion by Etest. The essentials:
as §1

Test [8] concerns Stenotrophomonas maltophilia. Kind of test: Antimicrobial activity against Stenotrophomonas maltophilia KJN2 harboring pRK-EcG plasmid and ampN with xylE-Gmomega cassette insertion by Etest. The procedure, abridged: as §1
The test system of test [9] is Stenotrophomonas maltophilia. Kind of test: Antimicrobial activity against Stenotrophomonas maltophilia KJ by Etest. The essentials:
as §1

In test [10] the test system is Stenotrophomonas maltophilia. Put plainly: Antimicrobial activity against Stenotrophomonas maltophilia KJN1 harboring ampN with xylE-Gmomega cassette insertion by Etest. The procedure, abridged:
as §1

Test [11] has as its system Stenotrophomonas maltophilia. Kind of test: Antimicrobial activity against ampN deficient Stenotrophomonas maltophilia KJ by agar dilution method. The procedure, abridged:
(§2)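 MICs were determined in triplicate by standard 2-fold serial agar dilution, following CLSI guidelines.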

In test [12] the test system is Stenotrophomonas maltophilia. Kind of test: Antimicrobial activity against Stenotrophomonas maltophilia KJ by agar dilution method. The essentials: as §2
In general terms: In agar dilution, organisms are placed on agar that contains the substance at set levels.

For test [13], the system named is Stenotrophomonas maltophilia. Put plainly: Antimicrobial activity against Stenotrophomonas maltophilia KJN1 harboring ampN with xylE-Gmomega cassette insertion by agar dilution method. The procedure, abridged: as §2
Test [14] has as its system Stenotrophomonas maltophilia. Put plainly: Antimicrobial activity against Stenotrophomonas maltophilia KJN2 harboring ampN with xylE-Gmomega cassette insertion by agar dilution method. The essentials: as §2
The test system of test [15] is Stenotrophomonas maltophilia. Kind of test: Antimicrobial activity against Stenotrophomonas maltophilia KJG harboring ampG with xylE-Gmomega cassette insertion by agar dilution method. The procedure, abridged: as §2
The subject of test [16] is Stenotrophomonas maltophilia. Kind of test: Antimicrobial activity against ampN deficient Stenotrophomonas maltophilia KJ harboring ampG with xylE-Gmomega cassette insertion by agar dilution method. The essentials:
as §2

Test [17] deals with Stenotrophomonas maltophilia. Put plainly: Antimicrobial activity against Stenotrophomonas maltophilia KJ harboring pRK415 plasmid by agar dilution method. The procedure, abridged: as §2
Test [18] deals with Stenotrophomonas maltophilia. Put plainly: Antimicrobial activity against Stenotrophomonas maltophilia KJ harboring pRK-NG plasmid by agar dilution method. The essentials:
as §2

For test [19], the system named is Stenotrophomonas maltophilia. Put plainly: Antimicrobial activity against Stenotrophomonas maltophilia KJN2 harboring pRK415 plasmid and ampN with xylE-Gmomega cassette insertion by agar dilution method. The procedure, abridged:
as §2

Test [20] relates to Stenotrophomonas maltophilia. Kind of test: Antimicrobial activity against Stenotrophomonas maltophilia KJN2 harboring pRK-G plasmid and ampN with xylE-Gmomega cassette insertion by agar dilution method. The procedure, abridged: as §2
In test [21] the test system is Stenotrophomonas maltophilia. Kind of test: Antimicrobial activity against Stenotrophomonas maltophilia KJN2 harboring pRK-NG plasmid and ampN with xylE-Gmomega cassette insertion by agar dilution method. The procedure, abridged:
as §2

Test [22] relates to Stenotrophomonas maltophilia. Put plainly: Antimicrobial activity against Stenotrophomonas maltophilia KJN2 harboring pRK-EcG plasmid and ampN with xylE-Gmomega cassette insertion by agar dilution method. The procedure, abridged: as §2

One may read the MIC as the lowest concentration found to suppress growth. For the compound `C[C@@H](O)[C@H]1C(=O)N2C(C(=O)O)=C(S[C@@H]3CN[C@H](C(=O)N(C)C)C3)[C@H](C)[C@H]12` [MEROPENEM], the MIC in test [1] was found to be 0.38 mg/L (≈ 0.991 µM); in test [2], 0.38 mg/L (≈ 0.991 µM); in test [3] it was 0.38 mg/L (≈ 0.991 µM); in test [4], 0.38 mg/L (≈ 0.991 µM); in [5] it was 0.5 mg/L (≈ 1.3 µM); in test [6] it was 0.75 mg/L (≈ 1.96 µM). In addition, the minimal inhibitory concentration (MIC) was above 32 mg/L in [7], above 32 mg/L in test [8], above 32 mg/L in test [9] and 0.5 mg/L (≈ 1.3 µM) in [10].

Take `CO[C@@]1(NC(=O)Cc2cccs2)C(=O)N2C(C(=O)O)=C(COC(N)=O)CS[C@@H]21` [CEFOXITIN]: the MIC in test [11] was 32 mg/L (≈ 74.9 µM); in test [12], 1020 mg/L (≈ 2400 µM); in test [13], 32 mg/L (≈ 74.9 µM); in test [14], 32 mg/L (≈ 74.9 µM); in [15], 32 mg/L (≈ 74.9 µM); in [16], 32 mg/L (≈ 74.9 µM). Also, the MIC in [17] amounted to 1020 mg/L (≈ 2400 µM); in test [18] it was 1020 mg/L (≈ 2400 µM); in test [19], 32 mg/L (≈ 74.9 µM); in [20] it was 64 mg/L (≈ 150 µM); in test [21], 1020 mg/L (≈ 2400 µM); in test [22], 1020 mg/L (≈ 2400 µM).

Consider `CC1(C)S[C@@H]2[C@H](NC(=O)C(C(=O)O)c3ccccc3)C(=O)N2[C@H]1C(=O)O` (stereo partly specified) [CARBENICILLIN], for which the minimal inhibitory concentration (MIC) in test [11] was determined as 4 mg/L (≈ 10.6 µM); in test [12], 1020 mg/L (≈ 2710 µM); in [13], 8 mg/L (≈ 21.1 µM); in test [14], 2 mg/L (≈ 5.29 µM); in [15], 2 mg/L (≈ 5.29 µM); in test [16], 2 mg/L (≈ 5.29 µM). Moreover, the MIC in test [17] was 1020 mg/L (≈ 2710 µM); in [18] it was 1020 mg/L (≈ 2710 µM); in test [19] it was 4 mg/L (≈ 10.6 µM); in [20], 4 mg/L (≈ 10.6 µM); in [21], 1020 mg/L (≈ 2710 µM); in test [22] it was 512 mg/L (≈ 1350 µM).

As for `C[C@H]1[C@H](NC(=O)/C(=N\OC(C)(C)C(=O)O)c2csc(N)n2)C(=O)N1S(=O)(=O)O` [AZTREONAM], the minimal inhibitory concentration (MIC) in [11] was 32 mg/L (≈ 73.5 µM); in test [12] it was above 1020 mg/L; in test [13], 32 mg/L (≈ 73.5 µM); in test [14], 16 mg/L (≈ 36.7 µM); in [15] it was 16 mg/L (≈ 36.7 µM); in [16], 16 mg/L (≈ 36.7 µM). For the same compound, the minimal inhibitory concentration (MIC) in test [17] was above 1020 mg/L; in test [18] it was above 1020 mg/L; in [19], 16 mg/L (≈ 36.7 µM); in test [20] it was 32 mg/L (≈ 73.5 µM); in [21] it was above 1020 mg/L; in test [22] it was above 1020 mg/L.

Source of the values: ChEMBL document CHEMBL1275592, “AmpN-AmpG operon is essential for expression of L1 and L2 beta-lactamases in Stenotrophomonas maltophilia” (2010).
